Measurements from ChEMBL document CHEMBL3393033, “6-(Azaindol-2-yl)pyridine-3-sulfonamides as potent and selective inhibitors targeting hepatitis C virus NS4B” (Bioorg Med Chem Lett, 2015).
Calls of active or inactive are those of the source. No cut-off for these calls is given here.

Assays:
[1] = system: Hepatitis C virus; experiment: Antiviral activity against genotype 1b Hepatitis C virus bicistronic replicon Con1 infected in human HuH7 cells after 3 days by RT-PCR analysis; format: functional, cell-based, Hepacivirus hominis; conditions: genotype 1b Con1, Huh-7, 72 h
In short: (§1)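 Huh7 cells carrying a genotype 1b (Con1) bicistronic HCV replicon seeded at 5000 cells/well. Compound added at a final DMSO concentration of 0.5%, then incubated at 37°C for 3 days. Replicon RNA, and GAPDH RNA as the endogenous selectivity control, quantified by real-time RT-PCR. Values are the average of at least two independent determinations.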

[2] = Toxicity in human HuH7 cells infected with genotype 1b Hepatitis C virus bicistronic replicon Con1 assessed as reduction in GAPDH RNA after 3 days by RT-PCR analysis; format: cell-based, Huh-7; in short: as §1
[3] = Ratio of plasma concentration in Sprague-Dawley rat at 10 mg/kg, po administered as single dose after 6 hrs to EC50 for genotype 1b Hepatitis C virus bicistronic replicon Con1 infected in human HuH7 cells; format: ADME, organism-based, Huh-7; parameters: dose 10 mg/kg, route oral; conditions: in vivo
In short: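 Male Sprague Dawley rats (n = 2) received a single 10 mg/kg oral dose in 0.4% hydroxypropyl methylcellulose suspension. Plasma concentration at 6 h post-dose was measured by LC-MS/MS and divided by the Con1 1b replicon EC₅₀ from the Huh7 RT-PCR assay.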

[4] = Ratio of drug level in liver to plasma Sprague-Dawley rat plasma at 10 mg/kg, po administered as single dose by LC-MS/MS analysis; format: ADME, organism-based; parameters: dose 10 mg/kg, route oral
In short: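 Male Sprague Dawley rats (n = 2) received 10 mg/kg orally as a suspension in 0.4% hydroxypropyl methylcellulose, after lyophilization from acetonitrile/water (1:1). Liver and plasma concentrations were measured at 6 h post-dose by LC-MS/MS and expressed as a liver/plasma ratio.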

[5] = Ratio of plasma concentration in po dosed monkey at 8 hrs to EC50 for genotype 1b Hepatitis C virus bicistronic replicon Con1 infected in human Huh7 cells; format: ADME, organism-based, Huh-7; conditions: in vivo
In short: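 Monkeys: male cynomolgus (n = 2) dosed orally at 3 mg/kg as a suspension in 0.4% hydroxypropyl methylcellulose. Plasma level at 8 h post-dose was measured by LC-MS/MS and expressed relative to the replicon 1b EC₅₀.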

[6] = Ratio of plasma concentration in po dosed dog at 8 hrs to EC50 for genotype 1b Hepatitis C virus bicistronic replicon Con1 infected in human Huh7 cells; format: ADME, organism-based, Huh-7; conditions: in vivo
In short: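 Dogs: male beagles (n = 2) dosed orally at 2 mg/kg as a suspension in 0.4% hydroxypropyl methylcellulose. Plasma concentration at 8 h post-dose was measured by LC-MS/MS and divided by the replicon 1b EC₅₀.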

[7] = AUC (0 to 24 hrs) in monkey at 3 mg/kg, po by LC-MS/MS analysis; conditions: cynomolgus monkey, plasma
[8] = system: Hepacivirus hominis; experiment: Inhibition of Hepatitis C virus NS5B polymerase up to 10000 nM
[9] = system: Hepatitis C virus; experiment: Antiviral activity against HCV genotype 1b Con1 replicon cells expressing NS4B V105M mutant grown under serial passage in presence of 1x to 30x EC90 level of compound assessed as reduction in replicon RNA levels relative to wild type HCV genotype 1b Con1; format: functional, Hepacivirus hominis
[10] = AUC (0 to 6 hrs) in Sprague-Dawley rat plasma at 10 mg/kg, po administered as single dose by LC-MS/MS analysis; format: ADME, organism-based; parameters: time < 6 hr, dose 10 mg/kg, route oral
In short: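 Male Sprague Dawley rats (n = 2) were dosed once orally at 10 mg/kg. Compound was lyophilized from acetonitrile/water (1:1) and given as a suspension in 0.4% hydroxypropyl methylcellulose. Plasma was sampled at 30 min and at 1, 2, 3, 4 and 6 h post-dose for LC-MS/MS. AUC is over 0–6 h.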

[11] = system: Hepacivirus hominis; experiment: Inhibition of Hepatitis C virus NS3 protease up to 10000 nM
[12] = system: Hepatitis C virus; experiment: Antiviral activity against HCV genotype 1b Con1 replicon cells expressing NS4B F98C mutant grown under serial passage in presence of 1x to 30x EC90 level of compound assessed as reduction in replicon RNA levels relative to wild type HCV genotype 1b Con1; format: functional, Hepacivirus hominis
[13] = AUC (0 to 24 hrs) in dog plasma at 2 mg/kg, po by LC-MS/MS analysis; format: ADME, organism-based, Canis lupus familiaris; parameters: time < 24 hr, dose 2 mg/kg, route oral
In short: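 Male beagle dogs (n = 2) were dosed orally at 2 mg/kg. Compound was lyophilized from acetonitrile/water (1:1) and given as a suspension in 0.4% hydroxypropyl methylcellulose. Plasma was collected at 30 min and at 1, 2, 4, 8 and 24 h for LC-MS/MS.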

Compound | EC50 [1] [µM] | IC50 at 3 days [2] [µM] | further results
C[C@H](NS(=O)(=O)c1ccc(-c2c(C#N)c3cnc(OC(F)F)nc3n2C2CCC2)nc1)C(F)(F)F | 0.97 | > 10 | –
COc1ncc2c(C#N)c(-c3ccc(S(=O)(=O)N[C@@H](C)C(F)(F)F)cn3)n(C3CCC3)c2n1 | 0.24 | > 10 | –
COc1cnc2c(c1)c(C#N)c(-c1ccc(S(=O)(=O)N[C@@H](C)C(F)(F)F)cn1)n2C1CCC1 | 0.027 | > 9 | Ratio [3]: 30; Kp [4]: 14; Ratio [5]: 4; Ratio [6]: 6; AUC(0-t) at 24 h [7]: 2.28 µM·h; inhibition [8]: inactive; fold change (FC) [9]: 17; AUC(0-t) at 6 h [10]: 7.61 µM·h; inhibition [11]: inactive; fold change (FC) [12]: 25; AUC(0-t) at 24 h [13]: 4.18 µM·h
Cc1cnc2c(c1)c(C#N)c(-c1ccc(S(=O)(=O)N[C@@H](C)C(F)(F)F)cc1)n2C1CCC1 | 0.087 | > 10 | –
C[C@H](NS(=O)(=O)c1ccc(-c2c(C#N)c3cc(Cl)cnc3n2CC2CC2)nc1)C(F)(F)F | 0.039 | > 10 | –
C[C@H](NS(=O)(=O)c1ccc(-c2c(C#N)c3cnc(Cl)cc3n2C2CCC2)nc1)C(F)(F)F | 0.26 | 1.31 | –
C[C@H](NS(=O)(=O)c1ccc(-c2c(C#N)c3ncc(Cl)cc3n2C2CCC2)nc1)C(F)(F)F | 0.094 | 2.5 | –
C[C@H](NS(=O)(=O)c1ccc(-c2c(C#N)c3cc(C4CC4)cnc3n2C2CCC2)nc1)C(F)(F)F | 0.04 | > 10 | Ratio [3]: 32; Kp [4]: 11; AUC(0-t) at 6 h [10]: 10.2 µM·h
C[C@H](NS(=O)(=O)c1ccc(-c2c(C#N)c3cc(Cl)cnc3n2C2CCCC2)nc1)C(F)(F)F | 0.027 | > 10 | Ratio [3]: 40; Kp [4]: 19; Ratio [5]: 0.3; Ratio [6]: 2; AUC(0-t) at 24 h [7]: 0.29 µM·h; AUC(0-t) at 6 h [10]: 6.84 µM·h; AUC(0-t) at 24 h [13]: 2.07 µM·h
Cc1cc2c(cn1)c(C#N)c(-c1ccc(S(=O)(=O)N[C@@H](C)C(F)(F)F)cn1)n2C1CCC1 | 0.23 | > 10 | –
C[C@H](NS(=O)(=O)c1ccc(-c2c(C#N)c3cc(Cl)ncc3n2C2CCC2)nc1)C(F)(F)F | 0.53 | > 10 | –
CCOc1cnc2c(c1)c(C#N)c(-c1ccc(S(=O)(=O)N[C@@H](C)C(F)(F)F)cn1)n2C1CCC1 | 0.2 | > 10 | –
C[C@H](NS(=O)(=O)c1ccc(-c2c(C#N)c3cccnc3n2C2CCC2)nc1)C(F)(F)F | 0.217 | > 10 | –
C[C@H](NS(=O)(=O)c1ccc(-c2c(C#N)c3cc(OC(F)F)cnc3n2C2CCC2)nc1)C(F)(F)F | 0.05 | > 10 | Ratio [3]: 36; Kp [4]: 7; AUC(0-t) at 6 h [10]: 9.37 µM·h
